Reference: ChEMBL document CHEMBL1140049, “Bioisosteric replacement of the pyrazole 5-aryl moiety of N-(piperidin-1-yl)-5-(4-chlorophenyl)-1-(2,4-dichlorophenyl)-4-methyl-1H-pyrazole-3-carboxamide (SR141716A). A novel series of alkynylthiophenes as potent and selective cannabinoid-1 receptor antagonists” (J Med Chem, 2008)
pEC50, pIC50: −log10 of the molar value. The source made the active and inactive calls. The calls are words filed in the database; no cut-off is given here.

Key:
[1] = target: Cannabinoid receptor 2 (Homo sapiens, UniProt P34972); test: Displacement of [3H]CP-55940 from human CB2 receptor expressed in HEK293 cells; type: cell-based
Chain of Cannabinoid receptor 2 (P34972 whole entry): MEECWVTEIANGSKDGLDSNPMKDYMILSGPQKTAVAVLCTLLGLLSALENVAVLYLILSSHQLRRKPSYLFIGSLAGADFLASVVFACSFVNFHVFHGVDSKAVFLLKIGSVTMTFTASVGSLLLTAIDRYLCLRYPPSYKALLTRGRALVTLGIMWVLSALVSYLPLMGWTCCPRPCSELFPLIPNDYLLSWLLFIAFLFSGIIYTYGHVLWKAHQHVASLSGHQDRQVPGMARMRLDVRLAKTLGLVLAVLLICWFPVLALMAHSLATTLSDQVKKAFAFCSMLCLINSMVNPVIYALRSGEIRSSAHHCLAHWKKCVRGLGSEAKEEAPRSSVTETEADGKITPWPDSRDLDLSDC

[2] = target: T1, Cannabinoid receptor 1 (Homo sapiens, UniProt P21554); test: Agonist activity at human CB1 receptor expressed in HEK293 cells assessed as increase in [35S]gammaGTP binding relative to control; type: cell-based
T1 sequence (P21554 whole entry): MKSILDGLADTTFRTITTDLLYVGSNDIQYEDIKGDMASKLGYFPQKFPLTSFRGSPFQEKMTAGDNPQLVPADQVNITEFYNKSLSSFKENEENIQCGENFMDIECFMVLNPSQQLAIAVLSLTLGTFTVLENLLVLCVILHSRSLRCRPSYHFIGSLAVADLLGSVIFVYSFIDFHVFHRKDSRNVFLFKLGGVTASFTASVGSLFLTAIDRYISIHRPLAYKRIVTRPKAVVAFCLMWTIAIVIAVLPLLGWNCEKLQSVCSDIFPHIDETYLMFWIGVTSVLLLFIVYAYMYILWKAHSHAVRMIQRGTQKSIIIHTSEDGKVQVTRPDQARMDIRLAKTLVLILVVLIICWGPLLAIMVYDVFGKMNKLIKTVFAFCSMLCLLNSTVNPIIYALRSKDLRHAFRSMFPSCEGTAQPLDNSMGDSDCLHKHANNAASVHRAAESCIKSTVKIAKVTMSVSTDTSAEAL

[3] = target: T1, Cannabinoid receptor 1; test: biochemical; type: cell-based, HEK293
[4] = test system: HEK293; test: Selectivity ratio of IC50 for human CB2 receptor to human CB1 receptor expressed in HEK293 cells; type: cell-based
[5] = target: T1, Cannabinoid receptor 1; test: Antagonist activity at human CB1 receptor expressed in HEK293 cells assessed as inhibition of Eu-GTP binding; type: cell-based
[6] = target: T1, Cannabinoid receptor 1; test: Antagonist activity at human CB1 receptor expressed in HEK293 cells assessed as effect on [35S]gammaGTP binding relative to control; type: cell-based
[7] = target: T1, Cannabinoid receptor 1; test: Displacement of [3H]SR141716A from human CB1 receptor expressed in HEK293 cells; type: cell-based
[8] = test system: Mus musculus; test: Decrease in body weight in DIO C57BL/6 mouse model at 20 mg/kg, po qd for 21 days; type: functional, organism-based; parameters: dose 20 mg/kg
[9] = test system: Mus musculus; test: Suppression of appetite in orally dosed DIO C57BL/6 mouse model; type: functional, organism-based
[10] = test system: Rattus norvegicus; test: Suppression of appetite in orally dosed spontaneously feeding Wistar rat model; type: functional, organism-based
Method in brief: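 Male Wistar rats (210-270 g), singly housed on 12 h reversed light cycle over a week; single oral gavage of 3, 10 or 20 mg/kg or vehicle (20% DMSO/10% Tween-80/70% H2O) before lights off, chow supplied at 11 a.m.; food intake at 1, 2, 3, 6 h as cal per g body weight; n = 4-6.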

[11] = test system: Mus musculus; test: Decrease in body weight in DIO C57BL/6 mouse model at 10 mg/kg, po qd for 21 days

Compound	pIC50 [1]	Activity [2]	pIC50 [3]	Ratio IC50 [4]	pEC50 [5]	Activity [6]	pIC50 [7]	Activity [8]	Activity [9]	Activity [10]	Activity [11]
Cc1c(C(=O)NN2CCCCC2)nn(-c2ccc(Cl)cc2Cl)c1-c1ccc(C#CC2CCCCC2)s1	5.80	Active	8.14	216	6.35	–	–	–	–	–	–
Cc1c(C(=O)NN2CCCCC2)nn(-c2ccc(Cl)cc2Cl)c1-c1ccc(C#CCOc2ccccc2)s1	5.15	–	7.37	164	7.73	Active	–	–	–	–	–
Cc1c(C(=O)NN2CCCCC2)nn(-c2ccc(Cl)cc2Cl)c1-c1ccc(C#CCC(C)C)s1	6.41	Active	8.64	168	7.92	–	8.92	–	–	–	–
CCCCC#Cc1ccc(-c2c(C)c(C(=O)NN3CCCCCC3)nn2-c2ccc(Cl)cc2Cl)s1	6.25	Active	8.77	332	8.32	–	–	–	–	–	–
CCCCCc1ccc(-c2c(C)c(C(=O)NN3CCCCC3)nn2-c2ccc(Cl)cc2Cl)s1	5.20	–	7.24	109	7.12	–	–	–	–	–	–
CCCC#Cc1ccc(-c2c(C)c(C(=O)NN3CCCCCC3)nn2-c2ccc(Cl)cc2Cl)s1	5.82	–	8.15	214	7.85	Active	8.92	–	–	–	–
CCC/C=C/c1ccc(-c2c(C)c(C(=O)NN3CCCCC3)nn2-c2ccc(Cl)cc2Cl)s1	5.42	–	7.67	178	6.84	–	–	–	–	–	–
Cc1c(C(=O)NN2CC3CCCC3C2)nn(-c2ccc(Cl)cc2Cl)c1-c1ccc(C#CC2CC2)s1 (stereo not given)	5.24	–	7.68	272	6.98	Active	–	–	–	–	–
Cc1c(C(=O)NN2CCCCC2)nn(-c2ccc(Cl)cc2Cl)c1-c1ccc(Br)s1	6.05	–	7.45	25	7.17	–	–	–	–	–	–
CCCC#Cc1ccc(-c2c(CC)c(C(=O)NN3CCCCCC3)nn2-c2ccc(Cl)cc2Cl)s1	6.51	–	8.05	34	7.78	–	8.92	–	–	–	–
Cc1c(C(=O)NN2CC3CCCC3C2)nn(-c2ccc(Cl)cc2Cl)c1-c1ccc(C#CC(C)(C)C)s1 (stereo not given)	5.94	Active	7.66	53	6.80	–	–	–	–	–	–
Cc1c(C(=O)NN2CCCCC2)nn(-c2ccc(Cl)cc2Cl)c1-c1ccc(C#CC2CCCC2)s1	5.74	Active	8.15	255	7.61	–	–	–	–	–	–
Cc1c(C(=O)NN2CCCCC2)nn(-c2ccc(Cl)cc2Cl)c1-c1ccc(C#CC(C)(C)C)s1	5.72	Active	7.49	59	7.54	–	–	–	–	–	–
CCCCC#Cc1ccc(-c2c(C)c(C(=O)NCCCCCC)nn2-c2ccc(Cl)cc2Cl)s1	6.58	Active	8.59	100	7.13	–	–	–	–	–	–
CCC#Cc1ccc(-c2c(C)c(C(=O)NN3CCCCCC3)nn2-c2ccc(Cl)cc2Cl)s1	5.98	–	7.62	44	7.44	Active	–	–	–	–	–
CCC/C=C/c1ccc(-c2c(C)c(C(=O)NN3CC4CCCC4C3)nn2-c2ccc(Cl)cc2Cl)s1 (stereo not given)	5.27	–	7.56	197	7.15	–	–	–	–	–	–
Cc1c(C(=O)NN2CCCCC2)nn(-c2ccc(Cl)cc2Cl)c1-c1ccc(C#CCNC(C)C)s1	5.14	–	7.08	87	6.41	–	–	–	–	–	–
CCCC#Cc1ccc(-c2c(C)c(C(=O)NN3CC4CCCC4C3)nn2-c2ccc(Cl)cc2Cl)s1 (stereo not given)	6.11	–	8.10	99	7.72	Active	–	–	–	–	–
CCC#Cc1ccc(-c2c(C)c(C(=O)NN3CCCCC3)nn2-c2ccc(Cl)cc2Cl)s1	5.36	–	7.18	66	7.29	Active	–	–	–	–	–
Cc1c(C(=O)NN2CCCCC2)nn(-c2ccc(Cl)cc2Cl)c1-c1ccc(C#CCOC(C)C)s1	5.75	Active	7.63	76	7.24	–	–	–	–	–	–
CCCC#Cc1ccc(-c2c(C)c(C(=O)NN3CCCCC3)nn2-c2ccc(Cl)cc2Cl)s1	5.65	–	7.86	159	7.54	Active	8.92	–	–	–	–

Compound	pIC50 [1]	Activity [2]	pIC50 [3]	Ratio IC50 [4]	pEC50 [5]	Activity [6]	pIC50 [7]	Activity [8]	Activity [9]	Activity [10]	Activity [11]
COCC#Cc1ccc(-c2c(C)c(C(=O)NN3CCCCC3)nn2-c2ccc(Cl)cc2Cl)s1	5.56	–	7.19	42	6.85	–	–	–	–	–	–
CCCCC#Cc1ccc(-c2c(C)c(C(=O)NN3CCCCC3)nn2-c2ccc(Cl)cc2Cl)s1	6.51	Active	8.85	222	8.10	–	–	–	–	–	–
CCCC#Cc1ccc(-c2c(CC)c(C(=O)NN3CCCCC3)nn2-c2ccc(Cl)cc2Cl)s1	6.04	–	8.21	151	7.86	–	8.92	Active	Dose-dependent effect	Dose-dependent effect	–
CCOCC#Cc1ccc(-c2c(C)c(C(=O)NN3CCCCC3)nn2-c2ccc(Cl)cc2Cl)s1	6.01	–	7.90	78	7.59	–	–	–	–	–	–
CCCCC#Cc1ccc(-c2c(C)c(C(=O)NC3CCCCC3)nn2-c2ccc(Cl)cc2Cl)s1	6.56	Active	8.68	133	7.36	–	–	–	–	–	–
CCC#Cc1ccc(-c2c(C)c(C(=O)NN3CC4CCCC4C3)nn2-c2ccc(Cl)cc2Cl)s1 (stereo not given)	6.04	–	7.55	33	7.45	Active	–	–	–	–	–
Cc1c(C(=O)NN2CCCCCC2)nn(-c2ccc(Cl)cc2Cl)c1-c1ccc(C#CCC(C)C)s1	6.16	Active	8.31	139	7.84	–	8.92	–	–	–	–
Cc1c(C(=O)NN2CCCCCC2)nn(-c2ccc(Cl)cc2Cl)c1-c1ccc(Cl)s1	5.67	–	6.80	14	6.87	–	–	–	–	–	–
Cc1c(C(=O)NN2CCCCC2)nn(-c2ccc(Cl)cc2Cl)c1-c1ccc(C#CC2CC2)s1	5.37	–	7.22	70	7.14	Active	–	–	–	–	–
Cc1c(C(=O)NN2CCCCC2)nn(-c2ccc(Cl)cc2Cl)c1-c1ccc(Cl)s1	5.89	–	7.30	26	6.83	–	–	–	–	–	–
Cc1c(C(=O)NN2CCCCCC2)nn(-c2ccc(Cl)cc2Cl)c1-c1ccc(Br)s1	6.15	–	7.39	17	7.19	–	–	–	–	–	–
Cc1c(C(=O)NN2CCCCC2)nn(-c2ccc(Cl)cc2Cl)c1-c1ccc(C#CCN(C)C)s1	5.90	–	6.91	10	6.46	–	–	–	–	–	–
Cc1c(C(=O)NN2CCCCC2)nn(-c2ccc(Cl)cc2Cl)c1-c1ccc(C#CCCc2ccccc2)s1	5.76	Active	8.21	285	7.69	–	–	–	–	–	–
CCCCC#Cc1ccc(-c2c(C)c(C(=O)NN3CC4CCCC4C3)nn2-c2ccc(Cl)cc2Cl)s1 (stereo not given)	6.80	Active	8.89	122	8.24	–	–	–	–	–	–
Cc1c(C(=O)NN2CC3CCCC3C2)nn(-c2ccc(Cl)cc2Cl)c1-c1ccc(C#CC2CCCCC2)s1 (stereo not given)	5.76	Active	8.11	221	6.53	–	–	–	–	–	–
CCCCC#Cc1ccc(-c2c(C)c(C(=O)NCCCC)nn2-c2ccc(Cl)cc2Cl)s1	6.20	Active	8.52	213	7.53	–	–	–	–	–	–
Cc1c(C(=O)NN2CC3CCCC3C2)nn(-c2ccc(Cl)cc2Cl)c1-c1ccc(C#CC2CCCC2)s1 (stereo not given)	6.04	Active	7.98	86	7.00	–	–	–	–	–	–
CCCCCc1ccc(-c2c(C)c(C(=O)NN3CC4CCCC4C3)nn2-c2ccc(Cl)cc2Cl)s1 (stereo not given)	5.44	–	7.69	178	7.32	–	–	–	–	–	–
Cc1c(C(=O)NN2CCCCC2)nn(-c2ccc(Cl)cc2Cl)c1-c1ccc(Cl)cc1	–	–	–	–	–	–	–	–	–	–	Active
CCc1c(C(=O)NN2CCCCC2)nn(-c2ccc(Cl)cc2Cl)c1-c1ccc(C#CCC(C)C)s1	5.92	–	8.29	236	7.64	–	–	–	–	–	–
